Measurements: ChEMBL document CHEMBL4196022, “Alkynyl-containing phenylthiazoles: Systemically active antibacterial agents effective against methicillin-resistant Staphylococcus aureus (MRSA)” (Eur J Med Chem, 2018)
≈ marks a conversion by molar mass, not a printed value. Calls of active or inactive are those of the source. The calls are words filed in the database; no cut-off is given here.

Key:
Staphylococcus aureus [1] = assay: Antibacterial activity against methicillin-resistant Staphylococcus aureus NRS107 after 20 hrs by broth microdilution assay; type: functional; details: NRS107, 20 h
How it was run: (§1)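 Broth microdilution per CLSI in cation-adjusted Mueller Hinton broth. Compounds serially diluted, in triplicate. Incubation at 37 °C for at least 20 hours. MIC taken as the lowest concentration with no visible bacterial growth.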

Staphylococcus aureus [2] = assay: Antibacterial activity against methicillin-resistant Staphylococcus aureus USA300 after 20 hrs by broth microdilution assay; type: functional; details: USA300, 20 h; how it was run: as §1
Staphylococcus aureus [3] = assay: Bactericidal activity against methicillin-resistant Staphylococcus aureus USA300 up to 18 hrs by broth microdilution assay; type: functional; details: USA300, 18 h, read-out: MBC99.9
Staphylococcus aureus [4] = assay: Bactericidal activity against methicillin-resistant Staphylococcus aureus NRS107 up to 18 hrs by broth microdilution assay; type: functional; details: NRS107, 18 h, read-out: MBC99.9
Staphylococcus aureus [5] = assay: Antibacterial activity against methicillin-resistant Staphylococcus aureus NRS119 after 20 hrs by broth microdilution assay; type: functional; details: NRS119, 20 h; how it was run: as §1
Staphylococcus aureus [6] = assay: Bactericidal activity against methicillin-resistant Staphylococcus aureus NRS119 up to 18 hrs by broth microdilution assay; type: functional; details: NRS119, 18 h, read-out: MBC99.9
Staphylococcus aureus [7] = assay: Antibacterial activity against methicillin-resistant Staphylococcus aureus NRS123 (USA400) after 20 hrs by broth microdilution assay; type: functional; how it was run: as §1
Staphylococcus aureus [8] = assay: Bactericidal activity against methicillin resistant Staphylococcus aureus NRS123 (USA400) up to 18 hrs by broth microdilution assay; type: functional; details: read-out: MBC99.9
Staphylococcus aureus [9] = assay: Antibacterial activity against vancomycin-resistant Staphylococcus aureus VRS10 after 20 hrs by broth microdilution assay; type: functional; details: VRS10, 20 h; how it was run: as §1
Staphylococcus aureus [10] = assay: Bactericidal activity against methicillin resistant vancomycin-resistant Staphylococcus aureus VRS10 up to 18 hrs by broth microdilution assay; type: functional; details: VRS10, 18 h, read-out: MBC99.9
Staphylococcus aureus [11] = assay: Antibacterial activity against vancomycin-resistant Staphylococcus aureus VRS11a after 20 hrs by broth microdilution assay; type: functional; how it was run: as §1
Staphylococcus aureus [12] = assay: Bactericidal activity against methicillin resistant vancomycin-resistant Staphylococcus aureus VRS11a up to 18 hrs by broth microdilution assay; type: functional; details: read-out: MBC99.9
Staphylococcus aureus [13] = assay: Antibacterial activity against vancomycin-resistant Staphylococcus aureus VRS12 after 20 hrs by broth microdilution assay; type: functional; details: VRS12, 20 h; how it was run: as §1
Staphylococcus aureus [14] = assay: Bactericidal activity against methicillin resistant vancomycin-resistant Staphylococcus aureus VRS12 up to 18 hrs by broth microdilution assay; type: functional; details: VRS12, 18 h, read-out: MBC99.9
How it was run: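 MBC set up from the MIC plates. Aliquots from wells with no growth spotted onto tryptic soy agar and incubated at 37 °C for at least 18 hours. MBC taken as the lowest concentration giving 99.9% inhibition of bacterial growth.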

Staphylococcus aureus [15] = assay: Potency index, ratio of vancomycin MIC to compound MIC for antibacterial activity against vancomycin-resistant Staphylococcus aureus VRS10; type: functional
Staphylococcus aureus [16] = assay: Potency index, ratio of vancomycin MIC to compound MIC for antibacterial activity against vancomycin-resistant Staphylococcus aureus VRS11a; type: functional
Staphylococcus aureus [17] = assay: Potency index, ratio of vancomycin MIC to compound MIC for antibacterial activity against vancomycin-resistant Staphylococcus aureus VRS12; type: functional
Staphylococcus aureus [18] = assay: Ratio of MBC to MIC for methicillin-resistant Staphylococcus aureus USA300; type: functional
How it was run: (§2)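 MBC/MIC ratio. […] MBC by plating no-growth wells onto tryptic soy agar at 37 °C for at least 18 h; taken as the concentration giving 99.9% growth inhibition.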

Staphylococcus aureus [19] = assay: Ratio of MBC to MIC for methicillin-resistant Staphylococcus aureus NRS107; type: functional; how it was run: as §2
Staphylococcus aureus [20] = assay: Ratio of MBC to MIC for methicillin-resistant Staphylococcus aureus NRS119; type: functional; how it was run: as §2
Staphylococcus aureus [21] = assay: Ratio of MBC to MIC for methicillin-resistant Staphylococcus aureus NRS123 (USA400); type: functional; how it was run: as §2
Staphylococcus aureus [22] = assay: Ratio of MBC to MIC for vancomycin-resistant Staphylococcus aureus VRS10; type: functional; how it was run: as §2
Staphylococcus aureus [23] = assay: Ratio of MBC to MIC for vancomycin-resistant Staphylococcus aureus VRS11a; type: functional; how it was run: as §2
Staphylococcus aureus [24] = assay: Ratio of MBC to MIC for vancomycin-resistant Staphylococcus aureus VRS12; type: functional; how it was run: as §2
Staphylococcus aureus [25] = assay: Bactericidal activity against methicillin-resistant Staphylococcus aureus NRS123 (USA400) assessed as reduction in bacterial load at 4 times MIC after 8 hrs by time kill assay relative to control; type: functional
J774 [26] = assay: Cytotoxicity against mouse J774 cells assessed as reduction in cell viability up to 8 ug/ml after 24 hrs by MTS assay; type: cell-based; details: j774, 24 h
How it was run: (§3)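 J774 murine macrophages were grown in DMEM with 10% FBS at 37 °C, 5% CO2. Compounds were tested at 8, 16 and 32 μg/mL in triplicate for 24 h, with a DMSO-matched control. MTS was added for 4 h and absorbance read at 490 nm. Viability is given as % of DMSO control (mean ± SD); Student t-test with Holm-Sidak test.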

Staphylococcus aureus [27] = assay: Antibacterial activity against methicillin-resistant Staphylococcus aureus NRS123 (USA400) infected in mouse J774 cells at 8 ug/ml after 24 hrs; type: functional, organism-based
How it was run: (§4)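 J774 macrophages grown in DMEM with 10% FBS at 37 °C, 5% CO2. Infected with USA400 at MOI ~100:1 for 1 h, then washed with gentamicin 50 μg/mL. Treated in triplicate wells for 24 h, washed with gentamicin again and lysed with 0.1% Triton X-100. Lysate plated on tryptic soy agar for 18–22 h; CFU/mL counted.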

HRT-18 cell line = assay: Cytotoxicity against human HRT18 cells assessed as reduction in cell viability up to 32 ug/ml after 2 hrs by MTS assay; type: cell-based; details: hrt-18, 2 h
[28] = Selectivity index, ratio of toxic concentration for human HRT18 cells to MIC for methicillin-resistant Staphylococcus aureus; type: toxicity; details: read-out: Selectivity Index
Staphylococcus aureus [29] = assay: Inhibition of UPPS/UPPP in vancomycin-resistant Staphylococcus aureus VRS10 assessed as potentiation of vancomycin-induced antibacterial activity by measuring fold reduction in vancomycin MIC at 0.5 times MIC preincubated for 30 mins followed by vancomycin addition measured after 20 to 22 hrs by broth microdilution assay relative to control
How it was run: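 VRS10 suspension pre-exposed to compound at ½ × MIC for 30 min at room temperature. […] Incubation at 37 °C for 20–22 h before the MIC was read; untreated bacteria served as control.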

[30] = human, microsomes, 1 h, 0.1 µM
Staphylococcus aureus [31] = assay: Bactericidal activity against methicillin-resistant Staphylococcus aureus USA300 assessed as reduction in bacterial load at 4 times MIC after 4 hrs by time kill assay relative to control; type: functional
Staphylococcus aureus [32] = assay: Bactericidal activity against methicillin-resistant Staphylococcus aureus USA300 assessed as reduction in bacterial load at 4 times MIC after 12 hrs by time kill assay relative to control; type: functional
Staphylococcus aureus [33] = assay: Bactericidal activity against methicillin-resistant Staphylococcus aureus USA300 assessed as reduction in bacterial load at 4 times MIC after 24 hrs by time kill assay relative to control; type: functional
J774 [34] = assay: Cytotoxicity against mouse J774 cells assessed as reduction in cell viability up to 16 ug/ml after 24 hrs by MTS assay; type: cell-based; details: j774, 24 h; how it was run: as §3
Staphylococcus aureus [35] = assay: Antibacterial activity against methicillin-resistant Staphylococcus aureus NRS123 (USA400) infected in mouse J774 cells at 16 ug/ml after 24 hrs; type: functional, organism-based; how it was run: as §4

SMILES: C/C(=N\NC(=N)N)c1sc(-c2ccc(C#CC3CCCC3)cc2)nc1C
- MIC (Staphylococcus aureus [1]): 2 µg/mL (≈ 5.47 µM)
- MIC (Staphylococcus aureus [2]): 2 µg/mL (≈ 5.47 µM)
- MBC (Staphylococcus aureus [3]): 4 µg/mL (≈ 10.9 µM)
- MBC (Staphylococcus aureus [4]): 2 µg/mL (≈ 5.47 µM)
- MIC (Staphylococcus aureus [5]): 1 µg/mL (≈ 2.74 µM)
- MBC (Staphylococcus aureus [6]): 2 µg/mL (≈ 5.47 µM)
- MIC (Staphylococcus aureus [7]): 2 µg/mL (≈ 5.47 µM)
- MBC (Staphylococcus aureus [8]): 2 µg/mL (≈ 5.47 µM)
- MIC (Staphylococcus aureus [9]): 2 µg/mL (≈ 5.47 µM)
- MBC (Staphylococcus aureus [10]): 2 µg/mL (≈ 5.47 µM)
- MIC (Staphylococcus aureus [11]): 1 µg/mL (≈ 2.74 µM)
- MBC (Staphylococcus aureus [12]): 4 µg/mL (≈ 10.9 µM)
- MIC (Staphylococcus aureus [13]): 2 µg/mL (≈ 5.47 µM)
- MBC (Staphylococcus aureus [14]): 2 µg/mL (≈ 5.47 µM)
- Ratio (Staphylococcus aureus [15]): >100
- Ratio (Staphylococcus aureus [16]): >100
- Ratio (Staphylococcus aureus [17]): 8
- Ratio (Staphylococcus aureus [18]): <=3
- Ratio (Staphylococcus aureus [19]): <=3
- Ratio (Staphylococcus aureus [20]): <=3
- Ratio (Staphylococcus aureus [21]): <=3
- Ratio (Staphylococcus aureus [22]): <=3
- Ratio (Staphylococcus aureus [23]; read-out: Ratio): 4
- Ratio (Staphylococcus aureus [24]): <=3
- Activity (Staphylococcus aureus [25]): 3 deltalog10CFU/ml
- Activity (J774 [26]): Non-Toxic
- Activity (Staphylococcus aureus [27]): inactive
- Activity (HRT-18 cell line): Non-Toxic
- selectivity ratio [28]: 7 to 31
- fold change (FC) (Staphylococcus aureus [29]): 512

SMILES: C/C(=N\NC1=NCCN1)c1sc(-c2ccc(C#CC3CC3)cc2)nc1C
- MIC (Staphylococcus aureus [2]): 8 µg/mL (≈ 22 µM)
- MBC (Staphylococcus aureus [3]): 16 µg/mL (≈ 44 µM)
- CLH [30]: < 115.5 µL/min/mg

SMILES: C/C(=N\NC(=N)N)c1sc(-c2ccc(C#CC3CCCCC3)cc2)nc1C
- MIC (Staphylococcus aureus [1]): 16 µg/mL (≈ 42.2 µM)
- MIC (Staphylococcus aureus [2]): 2 µg/mL (≈ 5.27 µM)
- MBC (Staphylococcus aureus [3]): 4 µg/mL (≈ 10.5 µM)
- MBC (Staphylococcus aureus [4]): 16 µg/mL (≈ 42.2 µM)
- MIC (Staphylococcus aureus [5]): 4 µg/mL (≈ 10.5 µM)
- MBC (Staphylococcus aureus [6]): 4 µg/mL (≈ 10.5 µM)
- MIC (Staphylococcus aureus [7]): 2 µg/mL (≈ 5.27 µM)
- MBC (Staphylococcus aureus [8]): 2 µg/mL (≈ 5.27 µM)
- MIC (Staphylococcus aureus [9]): 2 µg/mL (≈ 5.27 µM)
- MBC (Staphylococcus aureus [10]): 2 µg/mL (≈ 5.27 µM)
- MIC (Staphylococcus aureus [11]): 1 µg/mL (≈ 2.63 µM)
- MBC (Staphylococcus aureus [12]): 2 µg/mL (≈ 5.27 µM)
- MIC (Staphylococcus aureus [13]): 2 µg/mL (≈ 5.27 µM)
- MBC (Staphylococcus aureus [14]): 2 µg/mL (≈ 5.27 µM)
- Ratio (Staphylococcus aureus [15]): >100
- Ratio (Staphylococcus aureus [16]): >100
- Ratio (Staphylococcus aureus [17]): 8
- Ratio (Staphylococcus aureus [18]): <=3
- Ratio (Staphylococcus aureus [19]): <=3
- Ratio (Staphylococcus aureus [20]): <=3
- Ratio (Staphylococcus aureus [21]): <=3
- Ratio (Staphylococcus aureus [22]): <=3
- Ratio (Staphylococcus aureus [23]): <=3
- Ratio (Staphylococcus aureus [24]): <=3
- Activity (Staphylococcus aureus [31]): 1.9 deltalog10CFU/ml
- Activity (Staphylococcus aureus [32]): 2.8 deltalog10CFU/ml
- Activity (Staphylococcus aureus [33]): 4.3 deltalog10CFU/ml
- Activity (J774 [34]): Non-Toxic
- Activity (Staphylococcus aureus [35]): inactive
- Activity (HRT-18 cell line): Non-Toxic
- selectivity ratio [28]: 7 to 31
